{
  "source": "paper PMC6982609",
  "about": "(Nature chemical biology, 2019)",
  "key": {"[1]": {"tested_on": "MDA-MB-231 cells", "assay": "Live-cell imaging proliferation/cell death assay with ER-stress inducer", "format": "cell-based", "how_it_was_run": "(§1)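 Cells (1 to 3 × 10^3 per well) were seeded in 96-well plates in duplicate and dosed at the indicated concentrations. Plates were imaged in an IncuCyte live-cell system inside a 37 °C, 5% CO2 incubator. Confluence was derived from phase-contrast images. For cell death, medium contained 1.5 μM DRAQ7, and red-fluorescent dead-cell counts were recorded by automated fluorescence microscopy.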"}, "[2]": {"tested_on": "MDA-MB-468 cells", "assay": "Live-cell imaging proliferation/cell death assay with ER-stress inducer", "format": "cell-based", "how_it_was_run": "as §1"}, "[3]": {"tested_on": "TNBC cells", "assay": "Growth inhibition of TNBC cells by EZH2 inhibitors", "format": "cell-based"}, "[4]": {"tested_on": "EZH2", "details": "read-out: IC50 for EZH2; cited from earlier work"}},
  "data": [
    {"compound": "tunicamycin", "values": [
      {"measurement": "induction of cell death", "setting": "[1]", "result": "not in MDA-MB-231 cells"},
      {"measurement": "induction of cell death", "setting": "[2]", "result": "effectively induced cell death"}
    ]},
    {"compound": "CC[C@H](C)n1cc(C)c2c(C(=O)NCc3c(C)cc(C)[nH]c3=O)cc(-c3ccc(N4CCNCC4)nc3)cc21", "note": "[GSK126]", "values": [
      {"measurement": "growth inhibition and apoptosis induction in TNBC cells", "setting": "[3]", "result": "failed to inhibit growth"}
    ]},
    {"compound": "COc1cc(C)[nH]c(=O)c1CNC(=O)c1c(C)n([C@H](C)C2CCN(CC(F)(F)F)CC2)c2ccccc12", "note": "[CPI-1205, (R)-N-((4-methoxy-6-methyl-2-oxo-1,2-dihydropyridin-3-yl)methyl)-2-methyl-1-(1-(1-(2,2,2-trifluoroethyl)piperidin-4-yl)ethyl)-1H-indole-3-carboxamide]", "values": [
      {"measurement": "growth inhibition and apoptosis induction in TNBC cells", "setting": "[3]", "result": "failed to inhibit growth"}
    ]},
    {"compound": "CCCc1cc(C)[nH]c(=O)c1CNC(=O)c1cc(-c2ccc(N3CCN(C(=O)CCOCCOCCOCCOCCOCCOCCOCCOCCOCCOCCOCCOCCNC(=O)CCCC[C@@H]4SC[C@@H]5NC(=O)N[C@@H]54)CC3)nc2)cc2c1cnn2C(C)C", "note": "[UNC2399]", "values": [
      {"measurement": "IC50", "setting": "[4]", "result": 17, "unit": "nM"}
    ]}
  ]
}
